# Screens: PubChem BioAssay, several laboratories
# Compounds with a hit are over-represented: about 3.4% of the library has one in this group of screens.
# Runt-SMMHC FRET – blocks binding of human RUNX1 Runt domain to CBFb-SMMHC; inhibition, % at 20 µM; Q01196+Q13951; Cerulean-Runt/Venus-CBFb-SMMHC FRET ratio 530/480, 1 h; actives 0.74% (n = 220,000); AID 1434;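 active means mean inhibition across duplicate retests at 20 µM reaching about 50%, limit read from the data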;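 further: 0% = DMSO wells and 100% = wells with excess untagged CBFb-SMMHC; inhibitors lower the FRET ratio by blocking Runt binding to CBFb-SMMHC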
# PHOSPHO1 block – blocks human PHOSPHO1 phosphatase activity | actives 1.1% (n = 290,000) | AID 1565 | inhibition, % at 13.3 µM | Q8TCT1 | recombinant PHOSPHO1, absorbance phosphatase assay; in the data active means inhibition above about 60%
# Target sequence (Q8TCT1 whole entry, looked up): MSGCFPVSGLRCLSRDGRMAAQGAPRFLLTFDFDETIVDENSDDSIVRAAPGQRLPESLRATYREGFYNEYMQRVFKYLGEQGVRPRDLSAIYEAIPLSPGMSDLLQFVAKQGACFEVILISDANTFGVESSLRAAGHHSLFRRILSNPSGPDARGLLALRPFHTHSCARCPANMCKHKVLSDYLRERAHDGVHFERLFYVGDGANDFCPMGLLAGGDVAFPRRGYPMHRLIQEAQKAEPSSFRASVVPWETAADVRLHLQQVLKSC
# Wee1 degr inh – inhibitors of human Wee1 degradation; P30291; HeLa Luc-Wee1K328M stability, luciferase luminescence; 100% = proteasome inhibitor MG132 effect; reporter increase, % at 5 µM; actives 1.2% (n = 220,000);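 active means activation above the mean of all tested compounds plus 3 SD, set per screening run, cut at about 8.8% in these data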;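 further: cells exposed to compound for 20 h before luminescence read; 0% = DMSO alone and 100% = MG132 at 30 µM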
# RanGTP-Imp inh – inhibitors of RanGTP-importin-beta interaction, primary screen, biochemical, FRET, CFP-Ran, YFP-importin-beta, homogeneous; cell-free CFP-Ran/YFP-importin-beta FRET ratio; inhibition, % (concentration not given with the values); actives 1.1% (n = 300,000);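 active means more than half of the replicate wells show a fall in the fluorescence ratio signal beyond about 16%, limit read from the data, passing the limit was not always enough; inconclusive means exactly half of the replicate wells pass the set limit; inactive means fewer than half of replicates pass the limit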;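 further: 0% = DMSO wells and 100% = Ran loaded with GDP instead of GTP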
# Runt-CBFb FRET – Runt domain-CBFb interaction inhibition; Cerulean-Runt/Venus-CBFb FRET ratio 530/480, 1 h; inhibition, % at 20 µM; Q01196+Q13951; actives 0.46% (n = 220,000);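 active means inhibition over about 50% at 20 µM in the single-dose screen, limit read from the data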;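 further: 0% = DMSO wells and 100% = excess unlabeled CBFb competitor control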
#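 Assay system: Cerulean-tagged RUNX1 Runt domain (FRET donor) fusion protein / Amount: 100 nM each of Venus-CBFb and Cerulean-Runt domain / Medium: Tris buffer pH 7.5 with salts and BSA / Also added: Venus-CBFb 100 nM / Schedule: 1 h complex formation plus 1 h compound treatment, room temperature / Signal: FRET fluorescence / Read-out: loss of energy transfer signal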
# HMGR II inh – inhibitors of class II HMG-CoA reductase from Enterococcus faecalis | purified E. faecalis HMGR, NADPH absorbance 340 nm kinetic | inhibition, % at 10 µM | actives 0.41% (n = 190,000);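 active means inhibition above a set limit, the median over all tested compounds plus 3 SD, cut at about 9.5% in these data; inconclusive means no clear call, values can overlap the other calls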;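 further: enzyme runs in reverse so mevalonate oxidation gives rising NADPH absorbance; 0% = complete reaction with DMSO and 100% = background rate lacking mevalonate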
# Starred values were filed as active, the others as inactive; ? = inconclusive; · = not tested or not shown.
SMILES,Runt-SMMHC FRET,PHOSPHO1 block,Wee1 degr inh,RanGTP-Imp inh,Runt-CBFb FRET,HMGR II inh
CC(=O)N1CCc2cc(S(=O)(=O)CCC(=O)NCCc3ccc(Cl)cc3)ccc21,·,65*,·,-1,·,·
CC1=NN(c2ccccc2)C(=O)C1N=Nc1ccc(C)cc1 (centres undefined),0,9,1,1,-2,-5
O=C(C[n+]1cc(Br)cc(Br)c1)c1cccc([N+](=O)[O-])c1,-5,38,2,-2,21,0
CN1C(=O)/C(=C/c2cn(CC(=O)N3CCCCC3)c3ccccc23)c2ccccc21,-9,14,-1,-7,-4,-1
NNc1nc2ccccc2c(=O)n1Cc1ccccc1,·,·,·,-2,·,·
O=C(CN1CCC(NC(=O)Nc2ccc(F)cc2)CC1)Nc1ccccc1[N+](=O)[O-],·,-19,·,-4,·,·
COc1ccccc1-c1c(C#N)c(N)nc2c1CCc1ccccc1-2,20,1,9,20*,10,-7
O=C1CN(c2ccccc2)C(=S)N1C(=O)c1ccc(Br)cc1,·,8,·,4,·,·
CC(C)(C)c1ccc(/C=C(\C#N)C(=O)Nc2ccccn2)cc1,·,29,·,-2,·,·
CCCOc1ccc(-c2nn(-c3ccccc3)cc2/C=C2\SC(N)=NC2=O)cc1,21,9,2,19*,-1,-4
CN(C)NC(=S)Nc1ccc2nc(-c3ccccn3)c(-c3ccccn3)nc2c1,-189,-15,-2,48*,3,2
CC(=O)c1ccc(N(CC(=O)NC2CCCC2)C(=O)CNC(=O)c2cccs2)cc1,·,0,·,2,·,·
Cc1cccc(OCc2n[nH]c(=S)o2)c1,4,98*,0,-2,0,-5
CCCCc1cc(=O)oc2cc(C)cc(OCC(=O)NCc3ccccn3)c12,·,18,·,9,·,·
CN1C[C@@H]2C(c3ccccc3)C3(c4ccc(C#N)cc4)CC2(C3)[C@H]1c1ccccc1 (some centres undefined),0,26,·,-2,2,·
COc1ccc(S(=O)(=O)N(C)C)cc1NC(=O)CSc1nnc(-c2cccnc2)o1,0,32,-2,1,1,13*
COc1cc2c(cc1OC)C1(Nc3c-2c(Cc2ccccc2)nn3-c2ccccc2)C(=O)Nc2ccccc21 (centres undefined),-3,-18,-2,24*,2,-1
Cc1ccccc1NC(=O)C(=O)NCCCN1CCOCC1,3,9,-1,-2,0,1
Cc1ccc(NC(=O)C2CC(=O)N(CCc3ccccc3)C2)c(C)c1 (centres undefined),0,-10,-1,3,1,-4
O=C(NCc1ccc2c(c1)OCO2)c1ccc2c(c1)C(=O)N(Cc1cccnc1)C2=O,0,2,-2,25,2,-2
C/C(=N\Nc1ccc(Cl)cc1)c1ccccn1,0,94*,1,-5,3,2
CC(C)[C@H]1C(=O)Nc2ccccc2N1C(=O)N[C@@H](Cc1ccccc1)C(=O)N[C@H](Cc1ccccc1)C(=O)O,·,23,·,-1,·,·
NC(=O)c1ccsc1NC(=O)c1coc2ccccc2c1=O,3,25,10*,-1,13,-3
O=[N+]([O-])c1ccc(-c2cn3nc(-c4ccccc4)c(-c4ccccc4)nc3n2)cc1,81,28,-1,42*,-130,·
O=C(NNc1cc(N2CCOCC2)nc(N2CCOCC2)n1)c1ccc([N+](=O)[O-])cc1,3,8,-5,63*,3,-6
SMILES,Runt-SMMHC FRET,PHOSPHO1 block,Wee1 degr inh,RanGTP-Imp inh,Runt-CBFb FRET,HMGR II inh
NS(=O)(=O)c1ccc(N2N=C(c3ccccc3)CC2c2cccc(F)c2)cc1 (centres undefined),19,8,-1,-2,4,-1
O=C(Nc1ccc2c(c1)C(=O)N(c1ccccc1)C2=O)C1CCCO1 (centres undefined),-7,-1,1,-1,-2,12*
O=C1CSC(=S)N1/N=C/c1ccc(Cl)c([N+](=O)[O-])c1,-6,19,1,7,12,·
CC(C)CN1C(=O)c2ccc(C(=O)Nc3ccc(OCC(=O)O)cc3)cc2C1=O,·,43,·,7,·,·
CCCC1/C(=N/O)CC(c2ccccc2)NC1c1ccccc1 (centres undefined),-2,-10,9.1*,-3,1,-6
O=c1c(-c2nc3ccccc3s2)cccn1Cc1ccccc1,32,36,9.0*,9,12,-1
O=S(=O)(c1ccc(OC(F)(F)F)cc1)N1CCCC(c2ccccc2)C1 (centres undefined),·,·,·,-1,·,·
O=C(CSc1n[nH]c(=O)[nH]c1=O)c1ccc([N+](=O)[O-])cc1,-6,47,12*,-2,5,·
Cn1nccc1C(=O)NC1CCCc2c1cnn2-c1ccc(C(C)(C)C)cc1 (centres undefined),·,-16,·,-3,·,·
S=c1[nH]nc(-c2ccccc2)o1,1,101*,-1,1,4,-7
COc1ccc2[nH]c(=O)cc(C(=O)O)c2c1,3,-13,0,6,-2,-4
Cc1ccc(CN2CCC(Oc3cccc(C(=O)NCc4cccnc4)c3)CC2)o1,·,44,·,1,·,·
Cn1nnnc1SCC1=C(C(=O)O)N2C(=O)[C@@H](NC(=O)[C@H](O)c3ccccc3)[C@H]2SC1,5,-1,-4,-4,3,-1
O=C(c1ccc(-c2cccc(Cl)c2Cl)o1)N1CCOCC1,2,-18,6,-4,3,-5
c1csc(COc2ccccc2CNC2CCCCC2)c1,2,-2,2,-3,2,0
COc1ccc(C(=O)c2nccc3ccccc23)cc1,0,28,10*,3,-1,-2
CCOC(=O)c1c(N)sc(=S)c2c1CCC2,-34,60*,5,-2,-1,-1
CC(=O)NC1N=C(C)N(c2ccccc2)C1=O (centres undefined),11,100*,0,?,-26,1
CCn1c(CNc2ccc(OC)cc2)nnc1SCC(=O)N1CCCc2ccccc21,-2,6,2,-1,-1,-4
O=C(NC1CCCC1)c1ccc(Cl)c(S(=O)(=O)N2CCCCC2)c1,·,42,·,-5,·,·
Cc1ccc(Oc2nc3ccccn3c(=O)c2/C=C(\C#N)C(=O)NC2CCS(=O)(=O)C2)cc1 (centres undefined),82*,36,3,29*,73*,·
CC1(C)CC(=O)C2=C(C1)N(c1cccc(O)c1)C1=C(C2)C(=O)CC(C)(C)C1,57*,-23,1,74*,34,3
CCN(CC)C(=O)NC1CCCCCCC1,2,60*,-2,-1,-1,-7
COc1cc2c(cc1OC)CN(C(=O)C1CCCN1S(=O)(=O)c1ccc(F)cc1)CC2 (centres undefined),·,28,·,1,·,·
N#CC1=C2N=C(N)c3ccccc3N2C2=C(C(=O)CCC2)C1c1ccc(F)cc1 (centres undefined),-2,23,-3,-5,-2,·
